Measured values from ChEMBL document CHEMBL4270565, “Design, synthesis and antimicrobial evaluation of propylene-tethered ciprofloxacin-isatin hybrids” (Eur J Med Chem, 2018).
Values after ≈ are worked out from the molar mass of the structure shown.

Key:
[1] = system: Staphylococcus epidermidis; test: Antibacterial activity against methicillin-sensitive Staphylococcus epidermidis ATCC 12228 after 18 to 24 hrs by two-fold serial dilution method; type: functional
How it was run: (§1)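 Agar two-fold dilution MIC. Compounds were dissolved in 0.1 N NaOH and water, then serially diluted in melted Mueller-Hinton agar, with top concentrations starting at 128. Plates were inoculated at about 10 cfu and incubated at 35 °C for 18–24 h. MIC was taken as the lowest concentration giving 90% inhibition of growth.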

[2] = system: Citrobacter freundii; test: Antibacterial activity against extended-spectrum beta-lactamase harboring Citrobacter freundii ATCC 43864 after 18 to 24 hrs by two-fold serial dilution method; type: functional
How it was run: (§2)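 Agar two-fold serial dilution in Mueller-Hinton agar. Strains came from the Chinese Center for Disease Control and Prevention. Compounds were dissolved in 0.1 N NaOH and water, then diluted in melted agar to final levels stepping down from 128. Plates were inoculated with bacterial cfu and incubated at 35 C for 18–24 h. MIC is the lowest concentration giving 90% growth inhibition.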

[3] = system: Serratia marcescens; test: Antibacterial activity against Serratia marcescens ATCC 21074 after 18 to 24 hrs by two-fold serial dilution method; type: functional; how it was run: as §1
[4] = AUC (0 to infinity) in ICR mouse at 50 mg/kg, po administered as single dose by HPLC analysis; type: ADME, organism-based; parameters: dose 50 mg/kg, route oral, time infinity; settings: in vivo
How it was run: (§3)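 Mice (3 per group), fasted overnight, given a single oral dose of 50 mg/kg as a suspension in 0.5% CMC. Jugular vein blood taken at 0.25, 0.5, 1, 2, 4, 6, 8 and 24 h. Serum proteins precipitated with acetonitrile and centrifuged; the dried supernatant was redissolved in acetonitrile for HPLC. PK parameters were derived directly from the concentration–time data.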

[5] = system: Klebsiella pneumoniae; test: Antibacterial activity against extended-spectrum beta-lactamase harboring Klebsiella pneumoniae ATCC 700603 after 18 to 24 hrs by two-fold serial dilution method; type: functional; how it was run: as §2
[6] = system: Klebsiella pneumoniae; test: Antibacterial activity against extended-spectrum beta-lactamase deficient Klebsiella pneumoniae 15-2 after 18 to 24 hrs by two-fold serial dilution method; type: functional; how it was run: as §1
[7] = system: Proteus vulgaris; test: Antibacterial activity against Proteus vulgaris ATCC 29905 after 18 to 24 hrs by two-fold serial dilution method; type: functional; how it was run: as §1
[8] = system: Enterococcus faecalis; test: Potency index, ratio of levofloxacin MIC90 to compound MIC90 for Enterococcus faecalis ATCC 29212; type: functional
[9] = system: Enterococcus faecalis; test: Antibacterial activity against Enterococcus faecalis ATCC 29212 after 18 to 24 hrs by two-fold serial dilution method; type: functional; how it was run: as §1
[10] = system: Enterococcus faecium; test: Antibacterial activity against Enterococcus faecium ATCC 700221 after 18 to 24 hrs by two-fold serial dilution method; type: functional; how it was run: as §1
[11] = system: Klebsiella aerogenes; test: Antibacterial activity against Enterobacter aerogenes ATCC 13048 after 18 to 24 hrs by two-fold serial dilution method; type: functional; how it was run: as §1
[12] = system: Mycobacterium tuberculosis; test: Antimycobacterial activity against Mycobacterium tuberculosis H37Rv after 7 days; type: functional; settings: 168 h
How it was run: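 Rapid direct susceptibility test in 48-well plates. Two-fold dilutions of compound from DMSO stocks were mixed with an equal volume of bacterial suspension. Medium-only wells served as growth controls and water-only wells as no-growth controls. Plates were sealed and held at 37 C in a humid box, and controls were checked at 3 days. MIC (90% growth inhibition) was read visually by high-magnification observation of the cells and re-read at 7 days.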

[13] = system: Escherichia coli; test: Antibacterial activity against extended-spectrum beta-lactamase deficient Escherichia coli ATCC 25922 after 18 to 24 hrs by two-fold serial dilution method; type: functional; how it was run: as §1
[14] = system: Enterococcus faecium; test: Antibacterial activity against Enterococcus faecium 13-7 after 18 to 24 hrs by two-fold serial dilution method; type: functional; how it was run: as §1
[15] = Half life in mouse microsomes; type: ADME, Microsome
[16] = system: Staphylococcus epidermidis; test: Potency index, ratio of ciprofloxacin MIC90 to compound MIC90 for methicillin-sensitive Staphylococcus epidermidis ATCC 12228; type: functional
[17] = system: Enterococcus faecalis; test: Potency index, ratio of ciprofloxacin MIC90 to compound MIC90 for Enterococcus faecalis ATCC 51299; type: functional
[18] = system: Staphylococcus aureus; test: Potency index, ratio of levofloxacin MIC90 to compound MIC90 for methicillin-sensitive Staphylococcus aureus ATCC 29213; type: functional
[19] = Tmax in ICR mouse at 50 mg/kg, po administered as single dose by HPLC analysis; type: ADME, organism-based; settings: in vivo; how it was run: as §3
[20] = system: Escherichia coli; test: Antibacterial activity against extended-spectrum beta-lactamase harboring Escherichia coli ATCC 35218 after 18 to 24 hrs by two-fold serial dilution method; type: functional; how it was run: as §2
[21] = system: Staphylococcus epidermidis; test: Antibacterial activity against methicillin-resistant Staphylococcus epidermidis 13-3 after 18 to 24 hrs by two-fold serial dilution method; type: functional; how it was run: as §2
[22] = Cmax in ICR mouse at 50 mg/kg, po administered as single dose by HPLC analysis; type: ADME, organism-based; parameters: dose 50 mg/kg, route oral; settings: in vivo; how it was run: as §3
[23] = system: Staphylococcus aureus; test: Antibacterial activity against methicillin-sensitive Staphylococcus aureus ATCC 29213 after 18 to 24 hrs by two-fold serial dilution method; type: functional; how it was run: as §2
[24] = system: Pseudomonas aeruginosa; test: Antibacterial activity against Pseudomonas aeruginosa ATCC 27853 after 18 to 24 hrs by two-fold serial dilution method; type: functional; how it was run: as §1
[25] = system: Staphylococcus aureus; test: Antibacterial activity against methicillin-resistant Staphylococcus aureus ATCC 33591 after 18 to 24 hrs by two-fold serial dilution method; type: functional; how it was run: as §2
[26] = system: Enterococcus faecalis; test: Potency index, ratio of ciprofloxacin MIC90 to compound MIC90 for Enterococcus faecalis ATCC 29212; type: functional
[27] = system: Staphylococcus epidermidis; test: Potency index, ratio of levofloxacin MIC90 to compound MIC90 for methicillin-sensitive Staphylococcus epidermidis ATCC 12228; type: functional
[28] = system: Proteus mirabilis; test: Antibacterial activity against Proteus mirabilis 13-1 after 18 to 24 hrs by two-fold serial dilution method; type: functional; how it was run: as §1
[29] = system: Enterococcus faecalis; test: Antibacterial activity against Enterococcus faecalis ATCC 51299 after 18 to 24 hrs by two-fold serial dilution method; type: functional; how it was run: as §1
[30] = system: Stenotrophomonas maltophilia; test: Antibacterial activity against Stenotrophomonas maltophilia ATCC 13636 after 18 to 24 hrs by two-fold serial dilution method; type: functional; how it was run: as §1
[31] = system: Acinetobacter calcoaceticus; test: Antibacterial activity against Acinetobacter calcoaceticus ATCC 19606 after 18 to 24 hrs by two-fold serial dilution method; type: functional; how it was run: as §1
[32] = system: Enterococcus faecalis; test: Potency index, ratio of levofloxacin MIC90 to compound MIC90 for Enterococcus faecalis ATCC 51299; type: functional
[33] = system: Morganella morganii; test: Antibacterial activity against Morganella morganii ATCC 25830 after 18 to 24 hrs by two-fold serial dilution method; type: functional; how it was run: as §1
[34] = system: Providencia rettgeri; test: Antibacterial activity against Providencia rettgeri ATCC 31052 after 18 to 24 hrs by two-fold serial dilution method; type: functional; how it was run: as §1
[35] = Cytotoxicity against African green monkey Vero cells assessed as reduction in cell viability after 72 hrs by MTT assay; type: cell-based; settings: chlorocebus sabaeus
How it was run: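 VERO cells were kept in MEM with Earle's salts and 10% FBS at 37 °C, 5% CO2. They were seeded in 96-well plates and allowed to recover for 24 h. Cells were then exposed to compounds in DMSO over a series from 1000 down to 4 for 72 h. Viability was read by MTT, and CC50 was calculated by Bliss analysis.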

[36] = Elimination half life in ICR mouse at 50 mg/kg, po administered as single dose by HPLC analysis; type: ADME, organism-based; settings: in vivo, read-out: beta t1/2 (converted)
[37] = system: Staphylococcus aureus; test: Potency index, ratio of ciprofloxacin MIC90 to compound MIC90 for methicillin-sensitive Staphylococcus aureus ATCC 29213; type: functional
[38] = system: Enterobacter cloacae; test: Antibacterial activity against Enterobacter cloacae ATCC 43560 after 18 to 24 hrs by two-fold serial dilution method; type: functional

Compound	MIC90 [1]	MIC90 [2]	MIC90 [3]	MIC90 [5]	MIC90 [6]	MIC90 [7]	MIC90 [9]	MIC90 [10]	MIC90 [11]	MIC90 [12]	MIC90 [13]	MIC90 [14]	MIC90 [20]	MIC90 [21]	MIC90 [23]	MIC90 [24]	MIC90 [25]	MIC90 [28]	MIC90 [29]	MIC90 [30]	other results
CO/N=C1\C(=O)N(CCCN2CCN(c3cc4c(cc3F)c(=O)c(C(=O)O)cn4C3CC3)CC2)c2ccc(C)cc21	0.06 µg/mL (≈ 0.107 µM)	≤ 0.03 µg/mL	0.06 µg/mL (≈ 0.107 µM)	0.25 µg/mL (≈ 0.445 µM)	≤ 0.03 µg/mL	≤ 0.03 µg/mL	0.5 µg/mL (≈ 0.89 µM)	2 µg/mL (≈ 3.56 µM)	≤ 0.03 µg/mL	0.78 µg/mL (≈ 1.39 µM)	≤ 0.03 µg/mL	8 µg/mL (≈ 14.2 µM)	≤ 0.03 µg/mL	1 µg/mL (≈ 1.78 µM)	0.06 µg/mL (≈ 0.107 µM)	0.5 µg/mL (≈ 0.89 µM)	0.06 µg/mL (≈ 0.107 µM)	≤ 0.03 µg/mL	0.5 µg/mL (≈ 0.89 µM)	≤ 0.03 µg/mL	AUC(0-inf) [4]: 2860 ng·h/mL; Ratio [8]: 2 - 64; half-life [15]: 0.283 h; Ratio [16]: 2 - 64; Ratio [17]: 2 - 64; Ratio [18]: 2 - 64; Tmax [19]: 1.2 h; Cmax [22]: 832 ng/mL; Ratio [26]: 2 - 64; Ratio [27]: 2 - 64; MIC90 [31]: 0.25 µg/mL (≈ 0.445 µM); Ratio [32]: 2 - 64; MIC90 [33]: ≤ 0.03 µg/mL; MIC90 [34]: ≤ 0.03 µg/mL; CC50 at 72 h [35]: 256 µg/mL (≈ 456 µM); half-life [36]: 3.3 h; Ratio [37]: 2 - 64; MIC90 [38]: ≤ 0.03 µg/mL
CCO/N=C1\C(=O)N(CCCN2CCN(c3cc4c(cc3F)c(=O)c(C(=O)OCCCN3C(=O)/C(=N/OCC)c5ccccc53)cn4C3CC3)CC2)c2ccccc21	64 µg/mL (≈ 80.8 µM)	128 µg/mL (≈ 162 µM)	> 128 µg/mL	64 µg/mL (≈ 80.8 µM)	64 µg/mL (≈ 80.8 µM)	128 µg/mL (≈ 162 µM)	64 µg/mL (≈ 80.8 µM)	> 128 µg/mL	64 µg/mL (≈ 80.8 µM)	25 µg/mL (≈ 31.6 µM)	8 µg/mL (≈ 10.1 µM)	> 128 µg/mL	32 µg/mL (≈ 40.4 µM)	128 µg/mL (≈ 162 µM)	128 µg/mL (≈ 162 µM)	64 µg/mL (≈ 80.8 µM)	> 128 µg/mL	64 µg/mL (≈ 80.8 µM)	> 128 µg/mL	> 128 µg/mL	MIC90 [31]: > 128 µg/mL; MIC90 [33]: 64 µg/mL (≈ 80.8 µM); MIC90 [34]: 128 µg/mL (≈ 162 µM); CC50 at 72 h [35]: 32 µg/mL (≈ 40.4 µM); MIC90 [38]: 64 µg/mL (≈ 80.8 µM)
CCO/N=C1\C(=O)N(CCCN2CCN(c3cc4c(cc3F)c(=O)c(C(=O)OCCCN3C(=O)/C(=N/OCC)c5cc(C)ccc53)cn4C3CC3)CC2)c2ccc(C)cc21	32 µg/mL (≈ 39 µM)	64 µg/mL (≈ 78.1 µM)	64 µg/mL (≈ 78.1 µM)	128 µg/mL (≈ 156 µM)	32 µg/mL (≈ 39 µM)	64 µg/mL (≈ 78.1 µM)	64 µg/mL (≈ 78.1 µM)	128 µg/mL (≈ 156 µM)	64 µg/mL (≈ 78.1 µM)	50 µg/mL (≈ 61 µM)	16 µg/mL (≈ 19.5 µM)	> 128 µg/mL	16 µg/mL (≈ 19.5 µM)	64 µg/mL (≈ 78.1 µM)	64 µg/mL (≈ 78.1 µM)	128 µg/mL (≈ 156 µM)	128 µg/mL (≈ 156 µM)	64 µg/mL (≈ 78.1 µM)	128 µg/mL (≈ 156 µM)	128 µg/mL (≈ 156 µM)	MIC90 [31]: 64 µg/mL (≈ 78.1 µM); MIC90 [33]: 32 µg/mL (≈ 39 µM); MIC90 [34]: 64 µg/mL (≈ 78.1 µM); CC50 at 72 h [35]: 64 µg/mL (≈ 78.1 µM); MIC90 [38]: 128 µg/mL (≈ 156 µM)
